# Hits are enriched below; roughly 1.6% of the tested compounds scored in any of these assays.
# DDE Tn6 FP inh: disrupts Tn6 cyclic peptide binding to fibrin D-Dimer-E complex; AID 720509; Fibrin DD(E) TRITC-Tn6 fluorescence polarization displacement; inhibition, % at 8.3 µM; actives 0.21% (n = 370,000);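 active means inhibition above a per-campaign cutoff: mean of compounds within control limits plus 3 SD, cut at about 15% in these data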;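 further: 0% = median of all compound wells on the plate and 100% = blocking peptide control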
# ADAM17 inh: ADAM17 inhibition, QFRET primary screen | actives 0.83% (n = 370,000) | recombinant ADAM17, EDANS/DABCYL FRET peptide cleavage | inhibition, % at 6.95 µM | P78536;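 active means inhibition above the mean of compounds lying between control limits plus 3 SD, set per campaign, cut at about 8.5% in these data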;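 further: 0% = DMSO-only wells as the low control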
# Tn7 DDE FP: disrupts Tn7 cyclic peptide binding to fibrin D-Dimer-E complex | inhibition, % at 8.3 µM | P02675 | FP displacement of FITC-Tn7 peptide from fibrin DD(E); 0% = median of compound wells per plate | actives 0.13% (n = 370,000) | AID 720508;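 active means inhibition above the mean of compounds falling within the control limits plus 3 SD of them, cut at about 14% in these data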;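 further: 0% = plate median of compound wells and 100% = 10 µM Aha-Tn7 peptide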
#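 Assay system: Human fibrin DD(E) protein | Medium: Tris buffer with calcium and detergent, pH 7.8 | Reagent: 0.1 µM fluorescent Tn7 | Compound dosing: Single point at 8.3 µM | Times: 10 min preincubation, 3 h with tracer, room temperature | Detection: Fluorescence polarization of the labelled Tn7 tracer | Controls: Aha-Tn7 high control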
# ADAM10 inh: inhibits human ADAM10. O14672. recombinant ADAM10, EDANS/DABCYL FRET peptide cleavage, 3 h. inhibition, % at 7 µM. actives 0.62% (n = 370,000). AID 720582;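 active means inhibition above a per-campaign cutoff equal to the mean of compounds falling between control-based bounds plus 3 SD, cut at about 20% in these data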;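 further: 0% = DMSO wells while the 100% control is not disclosed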
# Target sequence (O14672 214-748 limits assumed): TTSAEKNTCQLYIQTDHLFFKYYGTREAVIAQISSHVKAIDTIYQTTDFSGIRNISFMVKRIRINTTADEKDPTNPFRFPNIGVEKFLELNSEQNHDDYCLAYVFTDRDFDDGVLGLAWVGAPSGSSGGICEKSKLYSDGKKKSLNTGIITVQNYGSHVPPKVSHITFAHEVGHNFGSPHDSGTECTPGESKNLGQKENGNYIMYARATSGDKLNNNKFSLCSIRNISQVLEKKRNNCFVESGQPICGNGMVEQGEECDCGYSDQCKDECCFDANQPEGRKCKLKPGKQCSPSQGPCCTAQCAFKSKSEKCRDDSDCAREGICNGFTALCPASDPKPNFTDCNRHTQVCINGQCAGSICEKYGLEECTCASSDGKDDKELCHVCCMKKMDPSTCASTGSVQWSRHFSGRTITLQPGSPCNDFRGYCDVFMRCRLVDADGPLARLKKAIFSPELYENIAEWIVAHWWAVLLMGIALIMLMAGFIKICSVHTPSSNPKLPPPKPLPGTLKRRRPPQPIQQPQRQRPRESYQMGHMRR
# MT1-MMP act inh: MT1-MMP (human) activation inhibition; actives 0.061% (n = 360,000); GFP/RFP ratio change, % at 20 µM; HT1080 RFP-PRO-GFP cells, GFP/RFP ratio fluorescence, overnight; percent of plate control window, DMSO zero; P50281;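 active means GFP/RFP ratio change of at least 30% with cell ATP level not reduced by more than half and red fluorescence within 50% of control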
#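 Test system: HT1080 cells expressing an RFP-PRO-GFP fluorescent reporter construct / Compound dosing: single-point 20 µM compound, 1% DMSO / Schedule: cells overnight before dosing, compound overnight, 37 °C, 5% CO2 / Evaluation: GFP/RFP fluorescence ratio / Control set: DMSO and RFP-L50D-GFP cell wells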
# ADAM10 confirm: confirmation of inhibitors of human ADAM10 | AID 743208 | shares compounds with ADAM10 inh | ADAM10 QFRET peptide cleavage, EDANS fluorescence | actives 1% (n = 2,100) | inhibition, % at 6.95 µM;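 active means inhibition above about 20% chosen separately for each screening run, limit read from the data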;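 further: 0% = DMSO wells and 100% = marimastat wells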
# ADAM17 counter: inhibits human ADAM17 in ADAM10 exosite counter-screen. ADAM17 QFRET peptide cleavage, EDANS fluorescence. inhibition, % at 6.95 µM. shares compounds with ADAM10 inh. actives 0.5% (n = 2,100);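 active means mean triplicate inhibition above the solvent-only control wells' mean plus 3 SD, cut at about 12% in these data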;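 further: 0% = DMSO wells and 100% = marimastat wells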
# The depositor's hits bear a star; / = not tested or not shown; ! = a repeat was not active.
SMILES,DDE Tn6 FP inh,ADAM17 inh,Tn7 DDE FP,ADAM10 inh,MT1-MMP act inh,ADAM10 confirm,ADAM17 counter
O=C(CSc1ccc(-c2ccncc2)nn1)c1ccc(Cl)cc1,0.9,1.6,-0.2,5.7,-3.0,/,/
OC(CC1CC12c1ccccc1-c1ncccc12)(c1ccccc1)c1ccccc1 (configuration not stated),-3.0,4.0,1.8,23.7*,-35.8,6.9,2.1
CCOC(=O)Cc1csc(NC(=O)CSc2ncnc3c2cnn3-c2ccccc2Cl)n1,0.6,8.2,0.1,25.7*,1.3,1.3,1.5
COC(=O)[C@]12C[C@H](CC(=O)NCC34CC5CC(CC(C5)C3)C4)C(=O)N(CCc3ccc(OC)c(OC)c3)C1=C[C@H](COCc1ccccc1)O[C@@H]2C,-6.5,1.7,-5.2,8.1,/,/,/
COc1ccc(Cl)cc1S(=O)(=O)N1CCN(c2ccc(F)cc2)CC1,3.8,0.4,-2.5,7.4,5.4,/,/
Cc1ccc(C)c(OCCC(=O)OCC(=O)Nc2ccc(C)c(S(=O)(=O)N3CCCCC3)c2)c1,-6.0,-11.0,-3.7,26.9*,4.8,8.7,3.0
Cc1ccc(-n2nc(C)c3c2OC(N)=C(C#N)C3c2ccc(F)cc2)cc1 (configuration not stated),-2.0,2.1,2.7,6.4,8.0,/,/
CCCCCCCCN1C(=O)[C@@H](CC(=O)N2CCN(C(=O)c3ccco3)CC2)C[C@@]2(C(=O)OC)C1=C[C@H](C1CCCC1)O[C@@H]2C,0.0,0.6,2.7,9.0,/,/,/
COC(=O)[C@]12C[C@H](CC(=O)N3CCN(C(=O)C4CC4)CC3)C(=O)N(Cc3ccc4c(c3)OCO4)C1=C[C@H](COCc1ccccc1)O[C@@H]2C,-1.6,-4.7,0.3,-10.1,/,/,/
CCOC(=O)[C@]12CCCC=C1N(Cc1ccc(OC)cc1)C(=O)[C@@H]2CC(=O)N1CCCCC1,-2.9,-5.3,-0.8,-9.2,/,/,/
CC(O)(c1ccc(F)c(F)c1)c1nc(-c2ccc(F)c(Cl)c2)cs1 (configuration not stated),-2.2,8.2,7.3,22.1*,2.0,7.8,2.9
Cc1ccc(-n2c(SCC(=O)Nc3ccc4c(c3)OCCO4)nnc2-c2cccnc2)cc1,-3.9,-2.8,3.2,-3.7,/,/,/
COc1ccc(CCN(C(=O)C(F)(F)F)C(C(=O)NC2CCCCC2)c2cccs2)cc1 (configuration not stated),6.5,3.2,-3.1,7.9,-17.0,/,/
Cn1c(=O)c(C(=O)NNC(=O)c2ccccc2Br)c(O)c2ccccc21,-13.9,4.5,-9.6,19.8*,7.0,8.0,3.8
CCOc1ccc(NS(=O)(=O)c2ccc(NC(=S)NC(=O)C(C)C)cc2)cc1,-7.3,1.9,-1.9,7.9,-6.0,/,/
O=C(COC(=O)c1c2c(nc3ccccc13)CCCC2)Nc1ccc2c(c1)OCO2,-4.7,8.0,-10.5,23.9*,0.0,3.5,0.8
O=C(COC(=O)Cc1c(Cl)cccc1Cl)Nc1ccccc1-c1ccccc1,1.6,8.4,4.0,23.1*,-3.0,3.2,1.5
COc1ccc(-c2nn(-c3ccccc3)cc2C(=O)Nc2cccc(S(=O)(=O)NC3=NCCC3)c2)cc1,-7.8,2.4,2.8,23.9*,-2.0,7.4,1.4
COc1ccccc1NC(=O)Cc1csc(NC(=S)Nc2ccc(C)cc2)n1,-7.1,4.0,-4.4,33.0*,2.9,6.0,2.2
OC(c1ccc2c(c1)OCO2)c1ncc(-c2cccc(C(F)(F)F)c2)[nH]1 (configuration not stated),11.6,5.7,7.0,19.9*,1.5,3.2,0.2
C=CCC[C@@H](Cc1ccc(F)cc1)C(=O)OC[C@@H](NC(=O)[C@@H](CC=C)CC(=O)N[C@@H](CO)Cc1ccccc1)C(C)(C)C,4.1,7.2,4.4,20.6*,-12.4,4.8,0.8
O=C(NNC(=S)Nc1ccc(Cl)cc1Cl)c1ccncc1,-7.2,7.2,-1.5,20.8*,-1.9,3.1,0.2
O=S1(=O)c2c(cccc2N2CCC[C@H]2CO)O[C@H]2CCN1C2,0.1,-2.1,-0.1,0.1,/,/,/
COc1ccc(NS(=O)(=O)c2cccc(N3CC(O)=C(c4ccccc4)C3=N)c2)cc1,10.4,-1.0,-4.8,65.3*,-0.3,2.3,0.3
CCOc1ccc(-c2nnc(SCC(=O)NC(C)(C)C)nc2-c2ccc(OCC)c(OC)c2)cc1OC,-7.1,3.7,-4.1,23.0*,-0.6,0.0,0.0
SMILES,DDE Tn6 FP inh,ADAM17 inh,Tn7 DDE FP,ADAM10 inh,MT1-MMP act inh,ADAM10 confirm,ADAM17 counter
CCOC(=O)[C@]12CCCC3=C1N(CCC3)C(=O)[C@@H](CC(=O)NCc1ccc(OC)c(OC)c1)C2,5.1,3.2,0.7,4.1,/,/,/
Cc1cccc(NC(=O)c2nc[nH]c2C(=O)N[C@@H](CCCCNC(=O)OC(C)(C)C)C(=O)OC(C)(C)C)c1,6.6,12.3*,0.5,32.6*,-9.7,11.4,3.3
C=CCC[C@@H](Cc1ccc(F)cc1)C(=O)OC[C@H](Cc1c[nH]c2ccccc12)NC(=O)[C@@H](CC=C)CC(=O)N[C@H](CO)Cc1ccccc1,0.7,-1.5,-5.0,3.5,0.1,/,/
COC(=O)c1cc2occc2n1Cc1ccc(Cl)cc1,3.0,1.2,-0.4,3.4,-4.7,/,/
CCN(CC)C(=O)CC[C@H]1CC[C@]2(CCCN(S(C)(=O)=O)C2)O1,-2.5,-1.5,-12.4,0.2,/,/,/
C[C@@H]1[C@H](c2ccccc2)OC(O)([C@H](Cc2ccccc2)NC(=O)OC(C)(C)C)CN1C (some centres not stated),-1.7,-2.6,2.5,-0.9,/,/,/
Cc1ccc(Cn2cc(CN3[C@H](c4ccccc4)COc4cc(Br)ccc4S3(=O)=O)nn2)cc1,-0.8,8.4,-5.8,20.6*,/,5.8,1.8
COc1cccc(CNn2c(-c3cccc(C)c3)nc3ccccc3c2=O)c1,-10.1,8.3,2.4,26.8*,-4.9,0.2,0.7
CCOc1ccccc1/C=N/NC(=O)Cc1csc(Nc2cccc(C(F)(F)F)c2)n1,6.4,6.7,5.2,9.2,2.0,/,/
O=C(C1CCCN1S(=O)(=O)c1ccc([N+](=O)[O-])cc1)N1CCc2ccccc2C1 (configuration not stated),-5.2,0.8,-3.6,2.5,/,/,/
CC(Oc1ccccc1Cl)C(=O)Nc1ccc(S(=O)(=O)Nc2nccs2)cc1 (configuration not stated),0.0,-36.4,5.0,51.1*,-2.4,-0.2,0.0
